Runt-SMMHC FRET: inhibitors of human RUNX1 Runt domain binding to CBFb-SMMHC; Q01196+Q13951; Cerulean-Runt/Venus-CBFb-SMMHC FRET ratio 530/480, 1 h; inhibition, % at 20 µM; hit rate 0.74% among 220,000;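 active = mean inhibition across duplicate retests at 20 µM reaching about 50%, limit read from the data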;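 also: 0% = DMSO wells and 100% = wells with excess untagged CBFb-SMMHC; inhibitors lower the FRET ratio by blocking Runt binding to CBFb-SMMHC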
Target sequence (Q01196 whole entry, looked up, the tested form may be a part): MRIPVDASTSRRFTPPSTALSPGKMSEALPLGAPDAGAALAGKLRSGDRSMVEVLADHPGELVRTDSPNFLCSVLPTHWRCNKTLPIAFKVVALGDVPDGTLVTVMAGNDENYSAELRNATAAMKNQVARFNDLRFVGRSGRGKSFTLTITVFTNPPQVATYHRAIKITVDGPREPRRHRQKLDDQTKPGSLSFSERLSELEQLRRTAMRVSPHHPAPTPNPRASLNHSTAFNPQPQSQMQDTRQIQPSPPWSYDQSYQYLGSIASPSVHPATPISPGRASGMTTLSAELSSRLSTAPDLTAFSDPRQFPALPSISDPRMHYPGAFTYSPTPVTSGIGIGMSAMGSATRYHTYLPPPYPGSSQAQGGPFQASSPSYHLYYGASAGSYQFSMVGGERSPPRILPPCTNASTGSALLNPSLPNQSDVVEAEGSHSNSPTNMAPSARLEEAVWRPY
Target sequence (Q13951 whole entry, looked up, the tested form may be a part): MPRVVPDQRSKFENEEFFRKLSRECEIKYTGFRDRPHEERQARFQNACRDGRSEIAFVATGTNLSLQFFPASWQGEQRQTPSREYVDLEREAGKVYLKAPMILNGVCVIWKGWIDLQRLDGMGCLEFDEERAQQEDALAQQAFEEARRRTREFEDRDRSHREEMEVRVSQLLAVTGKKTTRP
RanGTP-Impb inh: inhibitors of RanGTP-importin-beta interaction, primary screen, biochemical, FRET, CFP-Ran, YFP-importin-beta, homogeneous; cell-free CFP-Ran/YFP-importin-beta FRET ratio; inhibition, % (test concentration not listed); hit rate 1.1% among 300,000; AID 2216;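 active = more than half of the replicate wells show a fall in the fluorescence ratio signal beyond about 16%, limit read from the data, passing the limit was not always enough; inconclusive = exactly half of the replicate wells pass the set limit; inactive = fewer than half of replicates pass the limit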;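 also: 0% = DMSO wells and 100% = Ran loaded with GDP instead of GTP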
PKD1 inh: PKD1 (human) kinase inhibition; Q15139; PKD1 kinase fluorescence polarization assay; inhibition, % (test concentration not listed); hit rate 0.056% among 200,000
Runt-CBFb FRET: blocks binding of human RUNX1 Runt domain to CBFb; Q01196+Q13951; Cerulean-Runt/Venus-CBFb FRET ratio 530/480, 1 h; inhibition, % at 20 µM; hit rate 0.46% among 220,000;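 active = inhibition over about 50% at 20 µM in the single-dose screen, limit read from the data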;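 also: 0% = DMSO wells and 100% = excess unlabeled CBFb competitor control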
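Measured by: fluorescence energy transfer, 422 nm excitation, 530/480 nm emission; Assay system: Cerulean-Runt domain; Medium: Tris pH 7.5 buffer with BSA; Measure: loss of energy transfer signal; Controls: 5 µM unlabeled CBFb as full-inhibition high control; Incubation: protein complex preformed 1 h, compound exposure 1 h, room temperature, dark.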
MEX-5 binding: C. elegans MEX-5 TCR-2 RNA binding activity; Q9XUB2; hit rate 0.38% among 300,000; activity score (negative = inhibition of binding), % at 10 µM; AID 1832; MEX-5/FITC-TCR2 RNA binding, fluorescence polarization; active compounds read low;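 active = inhibition past about -25% in most replicates, and total fluorescence under double the plate's negative control median, limit read from the data; inconclusive = replicates evenly split on the limit, or fluorescence at least double controls; inactive = too little inhibition in most replicates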;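 also: 0% = DMSO and -100% = 5 µM competing unlabeled TCR2 RNA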
EBV gp42 block: inhibitors of Epstein-Barr virus glycoprotein 42; Fluorescence polarization binding assay, mP read-out; inhibition, % (tested at 21.74 µM); hit rate 0.42% among 220,000
* marks the source's active call; other numbers are inactive results; ? = inconclusive; / = not tested or not shown. Only some compounds are listed: those with a hit (about 2% of all), similar ones and a draw of the others. Rule as the data show it, unless noted: active = inhibition above about 50%; inactive = the rest.

SMILES	Runt-SMMHC FRET	RanGTP-Impb inh	PKD1 inh	Runt-CBFb FRET	MEX-5 binding	EBV gp42 block
CCOC(=O)C1CCN(C(=O)c2ccccc2Oc2ccccc2)CC1	2	9	0	-2	0	-9
Cc1cc(=O)oc2cc(NC(=O)C(C)Oc3cccc(Cl)c3)ccc12 (stereo not drawn)	/	3	/	/	-3	/
O=[N+]([O-])c1ccc(OCc2cnc(Cl)s2)c([N+](=O)[O-])c1	-4	0	-3	2	-1	-4
N#Cc1c(=O)c2nc(NCc3ccccc3)ncc2n2ccccc12	57	38*	-5	-14	-4	7
C=CCN(C(=O)CSC1=NC(=O)CN1C(C)=O)c1nc(C)c(-c2ccccc2)s1	-5	?	2	-4	1	-2
Cc1cccc2c3nc4ccccc4nc3n(CCCN3C(=O)c4ccccc4C3=O)c12	-114	2	-6	-50	-4	83*
Cc1ccc(NC(=S)NC2CCSc3ccccc32)cc1C (stereo not drawn)	/	-3	/	/	0	/
Cc1cccn2c(=O)c3cc(C(=O)NC4CCCCC4)n(C)c3nc12	/	0	/	/	0	/
CN(N=Nc1ccc([N+](=O)[O-])cc1)c1ccccc1	-275	0	6	-156	-58*	82*
COc1ccc(NC(=O)N(CCc2ccccc2)Cc2cc3c(C)cc(C)cc3[nH]c2=O)cc1	2	-1	-1	-2	0	59*
CS(=O)(=O)n1nc(-c2ccc(Cl)cc2)nc1N	-2	-3	-7	2	0	3
COc1cccc(N2CC(=O)N(NC(=O)c3sc4nc(C)cc(C)c4c3N)CC2=O)c1	2	16*	/	4	-1	-7
Cc1ccc(C)c(-n2c(-c3ccco3)n[nH]c2=S)c1	/	15*	/	/	/	/
Oc1[nH]c2ccccc2c1C=Nc1ccc2c(c1)OCO2	7	-3	-3	10	-1	11
CN(C)CCCN1C(=O)C(=O)/C(=C(/O)c2ccccc2)C1c1ccccn1 (stereo not drawn)	-1	/	/	0	/	/
COC(=O)c1ccc(NC(=S)NNC(=O)c2ccccc2)cc1	1	0	3	19	-2	-16
CCc1ccc(-c2cc(C(F)(F)F)n3nc(C(=O)Nc4c(C)nn(Cc5ccccc5C)c4C)cc3n2)s1	12	35*	-2	7	1	-6
CC(C)C(C(=O)O)N1C(=O)/C(=C/C=C/c2ccco2)SC1=S (stereo not drawn)	12	-5	5	24	-35*	6
COc1cccc(/C=N/NC(=O)c2ccc(=O)[nH]n2)c1O	1	4	/	3	-35*	-13
CCc1cc(=O)oc2c(CN3CCCC3)c(O)c(Cl)cc12	146*	?	-4	99*	0	/
COc1cc(/C=C2\SC(=O)N(Cc3ccc(Cl)cc3)C2=O)cc([N+](=O)[O-])c1O	-15	/	-2	-6	/	90*
Cn1c(=Nc2ccc(N3CCOCC3)cc2)ccc2ccccc21	0	5	-6	-1	-3	-25
O=C(Nc1ccc(N2CCOCC2)cc1N1CCOCC1)c1ccc([N+](=O)[O-])cc1	-3	1	-15	-1	0	5
CC(=NC1CCCC1)c1c(C)[nH]n(-c2nc3ccccc3s2)c1=O	2	5	-5	-6	-43*	-59
CCOc1ccc2c(c1)/C(=C(\C(Cl)=C(Cl)Cl)[N+](=O)[O-])N2	-21	-110	-1	-6	-44*	-3
SMILES	Runt-SMMHC FRET	RanGTP-Impb inh	PKD1 inh	Runt-CBFb FRET	MEX-5 binding	EBV gp42 block
Cc1cc(C)c(C)c(S(=O)(=O)N2CCN(c3ccc(O)cc3)CC2)c1C	14	1	8	18	-1	12
COc1cccc(NC(=O)c2cc3c(=O)n4ccccc4nc3n(CC(C)C)c2=N)c1	12	5	4	2	-11	6
CCN1C(=O)N/C(=C/c2ccc(Sc3ccc(C)cc3)o2)C1=O	19	23*	-9	5	0	-17
Cc1ccccc1-n1c(=O)cc(N2CCCCCC2)[nH]c1=O	0	145*	4	/	2	2
CCCN(CCC)c1nc2ccccc2nc1C(C#N)C(=O)OCCOC (stereo not drawn)	4	37*	-4	12	-6	-8
O=C(Nc1cccnc1Oc1ccc(Cl)cc1)c1cccc2ccccc12	3	0	/	0	0	-5
Cc1c(CCC(=O)O)c(=O)oc2cc3occ(-c4ccc(Br)cc4)c3cc12	/	-2	/	/	-12	/
Cc1cc(-c2csc(N)n2)c(C)n1C	-6	-1	-2	5	-47*	-18
Cc1ccc(-n2c(C)cc(-c3csc(N)n3)c2C)cc1	-42	3	-7	5	0	-1
COC(=O)C1=NN(C(=O)c2ccc(C)cc2)C(O)(c2ccc(Cl)cc2)C1 (stereo not drawn)	-9	0	-14	-2	-40*	-14
Cc1onc(-c2c(Cl)cccc2Cl)c1C(=O)NCCc1ccncc1	/	1	/	/	-1	/
Cc1ccc(NC(=O)CSc2nc3ccccc3c(=O)n2CC2CCCO2)cc1 (stereo not drawn)	/	-2	/	/	0	/
COc1ccc2[nH]c(=O)cc(C(=O)O)c2c1	3	6	4	-2	-9	-2
Cc1ccc(/C(O)=C2/C(=O)C(=O)N(CCN3CCOCC3)C2c2ccccn2)cc1 (stereo not drawn)	8	22*	-5	9	-3	-3
Cc1ccc(N(CC(=O)NCc2ccccc2)S(=O)(=O)c2c(C)noc2C)cc1	/	-2	/	/	-1	/
NC(=O)c1ccsc1NC(=O)c1coc2ccccc2c1=O	3	-1	0	13	-2	3
Cc1ccc2cc3c(NC(=O)c4ccco4)nn(CC(C)C)c3nc2c1	35	39*	-18	17	-2	-12
CCC(C)c1ccc(-c2cc(C(=O)OCC(=O)Nc3cc(C)on3)c3ccccc3n2)cc1 (stereo not drawn)	2	2	4	-1	-1	-21
O=C(NCC1CCCO1)c1nn2c(C(F)(F)F)cc(-c3cc(Br)cs3)nc2c1Br (stereo not drawn)	/	-2	/	/	-53*	/
O=c1[nH]c2ccccc2nc1/C=C/c1ccccc1	88*	61*	-1	45	-5	-1
CC1=Nc2cccc3cccc(c23)N1C	47	-5	-10	0	-29*	-18
CC(=O)OCCCNc1cc(Sc2nc3ccccc3s2)c2nonc2c1[N+](=O)[O-]	18	-2	5	28	-10	78*
